This is an account of results in PMC3880617 (Journal of medicinal chemistry, 2013).

The subject of series [1] is human ovarian cancer A2780 cell line. Particulars: read-out: IC50 A2780; cisplatin dissolved in H2O; ref [18]; cited from earlier work.
Series [2] concerns plasmid (pBR322) DNA. Put plainly: Electrophoresis mobility shift assay with plasmid DNA. The series is classed as binding. The following applies: metal/DNAbp ratios 0.25-2.0; 37 °C, 20 h. Summed up:
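Supercoiled pBR322 (20 μg/mL) in 5 mM Tris/HCl, 50 mM NaClO4, pH 7.39, incubated with test compound at […] metal complex:DNAbp ratios for 20 h at 37 °C in the dark. Untreated DNA and cisplatin-DNA were the controls. Samples were run on 1% agarose in TAE for 1.5 h at 80 V and stained with GelRed for 30 min. Read-out: ratio at which the two plasmid forms coalesce.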

Series [3] deals with non-tumorigenic human embryonic kidney cells HEK293T. Particulars: read-out: IC50 HEK-293T; cisplatin dissolved in H2O; ref [18]; cited from earlier work.
Series [4] has as its system human breast cancer cell line MCF7. Particulars: read-out: IC50 MCF7; cisplatin dissolved in H2O; ref [18]; cited from earlier work.
The subject of series [5] is A2780cisR (cisplatin resistant variant of A2780). Particulars: read-out: IC50 A2780cisR; cisplatin dissolved in H2O; ref [18]; cited from earlier work.
Series [6] is described as follows: Stability in solution by 31P{1H} NMR in deuterated solvents. The series is classed as physicochemical.

For orientation: IC50 means the concentration that gives 50% inhibition. On to `N.N.[Cl][Pt][Cl]` [cisplatin], for which the IC50 was 1.9 ± 0.6 µM in series [1], 11 ± 2.9 µM in series [3], 20 ± 3 µM in series [4] and 35 ± 7 µM in series [5]. Also, in series [2], the “effect on electrophoretic mobility of pBR322 plasmid forms” value is “decrease in mobility of the CCC form and an increase in mobility of the OC form”.

As to “[{Cp-P(Ph2)=NH-Ph}2Fe](AuCl4)2 [compound 4]”, in series [6], the “half-life in d6-DMSO solution” value is recorded as “weeks”.
